Data from ChEMBL document CHEMBL3351942, “Rexinoids isolated from Sophora tonkinensis with a gene expression profile distinct from the synthetic rexinoid bexarotene” (J Nat Prod, 2014).
Calls of active or inactive are those of the source. The calls are words filed in the database; no cut-off is given here.

Tests used:
[1] = molecular target: T1, Peroxisome proliferator-activated receptor alpha (Homo sapiens) (UniProt Q07869); assay: Activation of PPARalpha (unknown origin) by receptor-CBP cofactor complex formation assay
T1 sequence (whole entry): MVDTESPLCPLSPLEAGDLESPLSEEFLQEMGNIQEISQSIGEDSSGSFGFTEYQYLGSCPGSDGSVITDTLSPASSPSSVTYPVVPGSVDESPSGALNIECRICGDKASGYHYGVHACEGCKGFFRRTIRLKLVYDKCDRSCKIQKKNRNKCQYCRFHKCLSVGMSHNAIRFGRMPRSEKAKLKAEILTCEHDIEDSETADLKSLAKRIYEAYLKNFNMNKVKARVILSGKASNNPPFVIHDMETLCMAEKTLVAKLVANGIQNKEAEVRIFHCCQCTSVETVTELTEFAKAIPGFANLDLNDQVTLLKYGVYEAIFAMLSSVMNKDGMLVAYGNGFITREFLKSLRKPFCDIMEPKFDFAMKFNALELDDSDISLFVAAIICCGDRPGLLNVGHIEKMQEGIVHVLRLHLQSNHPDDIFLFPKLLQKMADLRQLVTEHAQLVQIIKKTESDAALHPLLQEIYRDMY
Method in brief: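 Cell-free cofactor recruitment ELISA: ligand-dependent binding of PPAR isotypes to CBP, detected by HRP-conjugated anti-PPAR antibody at OD450. Full agonists GW7647 (α), GW1929 (γ), GW501516 (δ) define 100%, vehicle 0%; efficacy as maximum B/Bmax% and potency as EC50.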

[2] = molecular target: T2, Peroxisome proliferator-activated receptor delta (Mus musculus) (UniProt P35396); assay: Activation of PPARdelta in mouse C2C12 cells assessed as induction of ANGPTL4 mRNA expression at 10 uM after 24 hrs in presence of GW501516 by quantitative RT-PCR analysis; assay type: cell-based
T2 sequence (whole entry): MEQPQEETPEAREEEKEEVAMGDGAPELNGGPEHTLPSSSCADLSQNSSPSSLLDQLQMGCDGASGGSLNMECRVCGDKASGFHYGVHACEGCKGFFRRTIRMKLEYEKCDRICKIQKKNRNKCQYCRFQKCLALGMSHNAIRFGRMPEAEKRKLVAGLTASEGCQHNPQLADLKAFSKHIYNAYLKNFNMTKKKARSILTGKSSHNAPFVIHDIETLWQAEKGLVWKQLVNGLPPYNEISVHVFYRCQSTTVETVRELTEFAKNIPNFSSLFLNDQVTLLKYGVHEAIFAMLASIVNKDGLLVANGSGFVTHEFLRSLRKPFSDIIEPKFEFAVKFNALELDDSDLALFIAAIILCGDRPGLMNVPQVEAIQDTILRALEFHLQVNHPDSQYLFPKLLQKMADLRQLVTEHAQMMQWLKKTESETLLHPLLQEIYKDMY
Method in brief: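 Differentiated C2C12 myotubes (2% horse serum, 5 days) exposed 24 h with or without PPARδ agonist GW501516 (1 μM). mRNA quantified by SYBR green real-time RT-PCR, normalized to β-actin by delta-delta Ct, and expressed as fold induction vs vehicle; means ± SD of four determinants from one of two independent experiments; one-way ANOVA with Bonferroni.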

[3] = Activation of LXR in mouse C2C12 cells assessed as induction of SREBP1 mRNA expression at 10 uM after 24 hrs in presence of T0901317 by quantitative RT-PCR analysis; assay type: cell-based
Method in brief: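 C2C12 myoblasts grown in DMEM/10% FBS, differentiated at confluence in 2% horse serum, medium changed every other day for 5 days; myotubes treated 24 h with or without T0901317 (1 μM). Total RNA, DNase-treated, oligo(dT) RT from 0.5 μg, SYBR green qPCR; normalized to β-actin (delta-delta Ct), fold over vehicle; mean ± SD of four determinants, one of two experiments.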

[4] = Activation of LXR in mouse C2C12 cells assessed as induction of LPL mRNA expression at 10 uM after 24 hrs by quantitative RT-PCR analysis; assay type: cell-based
Homo sapiens = species on record: Homo sapiens; assay: Activation of PPARgamma/RXR heterodimer in human hepatoma cells assessed as potentiation of rosiglitazone-induced increase in ANGPTL4 mRNA level at 10 uM by quantitative RT-PCR analysis; assay type: cell-based
Method in brief: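 HLE human hepatoma cells (DMEM, 10% FBS, 37 °C, 5% CO2) treated with or without rosiglitazone; ANGPTL4 mRNA by SYBR green qRT-PCR, β-actin-normalized delta-delta Ct, fold vs vehicle; means ± SD of three determinants, representative of three experiments.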

[5] = molecular target: T3, Retinoic acid receptor alpha (Homo sapiens) (UniProt P10276); assay: Activation of human RAR-alpha expressed in HEK293 cells coexpressing with tk-betaRE-Luc after 24 hrs by luciferase reporter gene assay; assay type: cell-based
T3 sequence (whole entry): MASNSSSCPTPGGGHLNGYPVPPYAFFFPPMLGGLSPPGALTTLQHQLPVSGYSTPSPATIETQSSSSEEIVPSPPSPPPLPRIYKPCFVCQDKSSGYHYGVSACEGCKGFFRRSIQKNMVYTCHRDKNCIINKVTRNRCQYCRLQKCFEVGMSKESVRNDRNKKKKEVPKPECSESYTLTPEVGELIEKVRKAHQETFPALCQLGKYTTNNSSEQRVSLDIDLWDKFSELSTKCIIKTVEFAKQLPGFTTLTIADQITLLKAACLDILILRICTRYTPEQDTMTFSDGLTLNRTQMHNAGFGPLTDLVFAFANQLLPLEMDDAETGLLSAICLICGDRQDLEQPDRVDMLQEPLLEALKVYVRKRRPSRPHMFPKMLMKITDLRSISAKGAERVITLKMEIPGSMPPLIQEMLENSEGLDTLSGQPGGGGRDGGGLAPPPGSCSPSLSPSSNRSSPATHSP
Method in brief: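 Calcium phosphate transfection of HEK293 cells with 30 ng pCMX-hRAR-α, 120 ng tk-βRE-Luc and 30 ng pCMX-β-gal plus carrier pUC18 (600 ng DNA per well). Cells were washed 8 h later and incubated with compound in 10% FBS medium. Luciferase was normalized to β-galactosidase; triplicate or quadruplicate, representative of three experiments.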

Activity [1]: inactive
Activity [2]: Active
Activity [5]: inactive
Compound: CC(C)=CCc1cc([C@@H]2CC(=O)c3ccc(O)c(CC=C(C)C)c3O2)cc2c1OC(C(C)(C)O)C2 (stereo partly specified)
Activity [3]: inactive
Activity [4]: Active
Activity (Homo sapiens): Active
